This note sets out measurements from ChEMBL document CHEMBL1135749, “Stereoselective synthesis and antiviral activity of D-2',3'-didehydro-2',3'-dideoxy-2'-fluoro-4'-thionucleosides” (J Med Chem, 2002).

The structures appear in SMILES notation.

A short description of assay [1]: Ratio of kinetic parameter Kcat to that of binding affinity towards adenosine deaminase KM. In short, it runs like this:
(§1)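 Calf intestinal mucosa adenosine deaminase (0.15 units) in pH 7.4 phosphate buffer (2 mL) at 25 °C, with substrate at 15-100 µM. Hydrolysis was followed by UV absorbance at 265 nm, and substrate concentration was derived from the absorbance change. Initial rates came from graphical fitting of concentration versus time.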

Assay [2] deals with T1, Adenosine deaminase (Bos taurus) (UniProt P56658).
T1 sequence (whole entry): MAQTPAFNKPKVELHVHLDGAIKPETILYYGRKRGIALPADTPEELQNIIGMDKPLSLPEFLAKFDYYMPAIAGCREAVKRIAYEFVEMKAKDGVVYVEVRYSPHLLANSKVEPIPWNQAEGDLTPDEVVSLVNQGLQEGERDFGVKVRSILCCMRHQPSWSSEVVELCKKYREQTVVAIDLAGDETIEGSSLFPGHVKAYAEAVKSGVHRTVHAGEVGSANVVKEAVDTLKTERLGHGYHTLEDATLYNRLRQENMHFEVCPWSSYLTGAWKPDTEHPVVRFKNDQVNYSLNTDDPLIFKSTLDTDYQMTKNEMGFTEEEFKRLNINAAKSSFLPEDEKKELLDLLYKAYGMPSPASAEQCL
Kind of assay: Kinetic parameter Kcat of compound used as substrate for Adenosine deaminase was evaluated. The gist of the method:
as §1

With `Nc1ncnc2c1ncn2[C@@H]1S[C@H](CO)C=C1F`, in assay [1], the k cat/Km stood at 50000 M⁻¹ s⁻¹. This compound came in with a k cat in assay [2] of 0.94 s⁻¹.

For `Nc1ncnc2c1ncn2[C@@H]1O[C@H](CO)[C@@H](O)[C@H]1O`, the k cat/Km in assay [1] was determined as 3.1e+06 M⁻¹ s⁻¹. This compound yielded a k cat in assay [2] of 76.4 s⁻¹.
